Broadly, the fold induction is the ratio of treated to control signal.

Active and inactive are the calls of the source. No cut-off for these calls is given here.

Experiment [1] has as its system Hepa 1c1c7. The experiment in a line: Induction of quinone reductase activity in mouse Hepa 1c1c7 cells at 1 uM after 24 hrs relative to control. Type of experiment: cell-based. The method in brief:
(§1)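 Cells seeded at 10⁴/well and grown 24 h in α-MEM with 10% FCS, 5% CO₂, 37 °C. They were then exposed 24 h to compound (DMSO ≤0.5% final), using the same concentration as the viability test. Lysis used digitonin/EDTA. MTT-coupled menadione reduction mix was added (Tris pH 7.4, FAD, G6P, NADP, G6PDH). Reaction stopped after 5 min with dicoumarol and read at 590 nm. Result is blank-corrected treated/control (0.5% DMSO) ratio, mean ± SD, n = 3. Lines 12-14 used the c1 mutant, which lacks CYP1A1-dependent AHH activity.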

Experiment [2] in a line: Cytotoxicity against mouse Hepa 1c1c7 cells assessed as cell viability at 1 uM after 24 hrs by MTT assay. It is filed as functional. The note with it: Hepa-1c1c7, 24 h, read-out: Activity. The method in brief:
(§2)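 Hepa 1c1c7 murine hepatoma cells exposed for 24 h to compound from DMSO stock, serially diluted to final […], with DMSO ≤1% final. MTT then added for 3 h, cells lysed, and formazan read at 590 nm. Blank-subtracted absorbance expressed as % of untreated control wells. Mean of at least three independent determinations.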
(Formazan colour is commonly taken as a measure of viable cells.)

Experiment [3] relates to Hepa 1c1c7. Description: Induction of quinone reductase activity in mouse Hepa 1c1c7 cells at 12.5 uM after 24 hrs relative to control. Type of experiment: cell-based. The method in brief:
as §1

The nature of experiment [4]: Cytotoxicity against mouse Hepa 1c1c7 cells assessed as cell viability at 12.5 uM after 24 hrs by MTT assay. Type of experiment: functional. The note with it: Hepa-1c1c7, 24 h, read-out: Activity. The gist of the method:
as §2

In experiment [5] the test system is Hepa 1c1c7c1. The experiment in a line: Induction of quinone reductase activity in mouse mutant Hepa 1c1c7c1 cells assessed as concentration required to double the enzyme activity. It is filed as cell-based. The gist of the method: (§3)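 Hepa 1c1c7 wild-type or AHH-deficient c1 mutant cells, 10⁴ per well, grown for 24 h in α-MEM with 10% FCS at 37 °C and 5% CO₂, then exposed to compound from DMSO stock (final DMSO ≤0.5%) for 24 h. Cells were digitonin/EDTA-lysed and given an NADP/G6P-regenerating mix with FAD, MTT and menadione for 5 min. The reaction was stopped with dicoumarol and read at 590 nm; CD is the concentration doubling QR activity versus the DMSO control.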

For experiment [6], the system named is Hepa 1c1c7. The experiment in a line: Induction of quinone reductase activity in mouse Hepa 1c1c7 cells assessed as concentration required to double the enzyme activity. It is filed as cell-based. The method in brief: as §3
Experiment [7] is described as follows: ABTS radical scavenging activity assessed as trolox equivalent antioxidant capacity. It is filed as functional. The gist of the method: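 ABTS radical cation diluted in PBS pH 7.4 to absorbance 0.700 (±0.02) at 734 nm, 25 °C. Compound added from ethanol stock. Absorbance decrease read at 1, 3 and 5 min. Percent reduction at 5 min plotted against concentration ([…] as printed); slope divided by Trolox slope gives TEAC. Run at least three times on separate occasions.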

In experiment [8] the test system is Hepa 1c1c7c1. The experiment in a line: Induction of quinone reductase in mouse mutant Hepa 1c1c7c1 cells at 12.5 uM after 24 hrs relative to control. It is filed as cell-based. The method in brief:
as §1

A short description of experiment [9]: Cytotoxicity against mouse Hepa 1c1c7 cells assessed as cell viability at 5 uM after 24 hrs by MTT assay. It is filed as functional. The settings on record: Hepa-1c1c7, 24 h, read-out: Activity. The gist of the method:
as §2

In experiment [10] the test system is Hepa 1c1c7. The experiment in a line: Induction of quinone reductase activity in mouse Hepa 1c1c7 cells at 5 uM after 24 hrs relative to control. It is filed as cell-based. The method in brief:
as §1

Experiment [11] concerns Hepa 1c1c7. Description: Induction of quinone reductase activity in mouse Hepa 1c1c7 cells at 6.3 uM after 24 hrs relative to control. Type of experiment: cell-based. The method in brief: as §1
Experiment [12] is described as follows: Cytotoxicity against mouse Hepa 1c1c7 cells assessed as cell viability at 6.3 uM after 24 hrs by MTT assay. Type of experiment: functional. The note with it: Hepa-1c1c7, 24 h, read-out: Activity. The gist of the method: as §2
Experiment [13] deals with Hepa 1c1c7. Description: Induction of quinone reductase activity in mouse Hepa 1c1c7 cells at 25 uM after 24 hrs relative to control. Type of experiment: cell-based. The method in brief: as §1
Experiment [14] is described as follows: Cytotoxicity against mouse Hepa 1c1c7 cells assessed as cell viability at 25 uM after 24 hrs by MTT assay. Type of experiment: functional. The settings on record: Hepa-1c1c7, 24 h, read-out: Activity. The gist of the method: as §2

`COc1ccc(/C=C\c2cccc(OC)c2)cc1` returned an Activity in experiment [1] of less than 1. Further, the viability at 1 µM in [2] worked out at 92%.
Take `COc1ccc(/C=C/c2ccccc2O)cc1` [2-hydroxy-4'-methoxystilbene]: the Activity in [3] was found to be 1.13. The viability at 12.5 µM in experiment [4] was 80%.
Regarding `C[S+]([O-])CCCCN=C=S` (stereo unspecified), the Activity in [5] is 0.28 µM; in experiment [6], 0.26 µM.
For `COc1ccc(/C=C/c2cccc(O)c2)cc1`, the Activity came to 1.08 in experiment [3] and 1.11 in [7]. The viability at 12.5 µM in experiment [4] turned out to be 81%.
`COc1ccc(/C=C\c2ccc(OC)c(OC)c2)cc1` [7Z-3,4,4'-TRIMETHOXYSTILBENE] came in with an Activity in experiment [1] of less than 1. Further, the viability at 1 µM in experiment [2] turned out to be 86%.
`COc1ccc(/C=C\c2ccc(OC)cc2)cc1`: the Activity in experiment [3] came to 1.06. Moreover, the viability at 12.5 µM in experiment [4] amounted to 64%.
In turn, `COc1ccccc1/C=C/c1ccccc1OC` yielded an Activity in [3] of 1.81. Further, the viability at 12.5 µM in experiment [4] came to 82%. Moreover, in [8], the fold induction was less than 1.
`COc1ccc(/C=C/c2cccc(OC)c2)cc1`: the Activity in experiment [3] is 1.44. The viability at 12.5 µM in experiment [4] turned out to be 90%. In addition, the fold induction in experiment [8] is less than 1.
Turning to `COc1ccc(/C=C/c2ccc(OC)cc2)cc1`, in experiment [3], the Activity came to 1.14. The viability at 12.5 µM in [4] amounted to 67%.
With `COc1ccc(/C=C/c2ccc(OC)c(OC)c2)cc1`, the Activity in [1] is less than 1. For the same molecule, the viability at 1 µM in [2] worked out at 100%.
In turn, `COc1ccc(/C=C/c2ccc(OC)cc2OC)cc1` came in with an Activity in experiment [3] of 1.18. The viability at 12.5 µM in [4] turned out to be 58%.
In turn, `COc1ccc(/C=C/c2cc(OC)cc(OC)c2)cc1` [TRISMETHOXYRESVERATROL] came in with an Activity in experiment [1] of less than 1. Further, the viability at 1 µM in experiment [2] came out at 94%.
As to `COc1ccc(/C=C\c2ccc(OC)c(O)c2)cc1`, the figures for the Activity in experiment [7] and in [10] were 1.11 and less than 1, respectively. For the same molecule, in [9], the viability at 5 µM was found to be 75%.
Turning to `COc1ccc(/C=C\c2cccc(O)c2)cc1`, the Activity in experiment [7] was 1.04; in experiment [10], less than 1. The viability at 5 µM in [9] turned out to be 90%.
Consider `COc1ccc(/C=C/c2c(OC)cccc2OC)cc1`, for which the Activity in [3] stood at 1.92; in [8] it was 1.05 µM. In addition, the viability at 12.5 µM in experiment [4] came out at 90%.
As to `O=c1cc(-c2ccccc2)oc2ccc3ccccc3c12`, the outcome in experiment [5] was inactive. The Activity in [6] came out at 0.028 µM.
Consider `COc1ccc(/C=C\c2cc(O)cc(O)c2)cc1`, for which the Activity in [3] is 1.04; in experiment [7] it was 1.86. Also, the viability at 12.5 µM in experiment [4] is 96%.
As for `COc1ccc(/C=C\c2cc(OC)cc(OC)c2)cc1` [8Z-3,4',5-TRIMETHOXYSTILBENE], the Activity in [1] was less than 1. Besides, the viability at 1 µM in [2] stood at 82%.
In the same order, the values of `COc1ccc(/C=C\c2ccccc2OC)cc1` are less than 1 and 56%.
The like results for `COc1ccc(/C=C\c2cc(OC)c(OC)c(OC)c2)cc1` were, in that order, less than 1 and 88%.
As for `COc1ccc(/C=C/c2ccccc2OC)cc1`, the results for the Activity in [11] and in experiment [3] were 1.8 and 2.04, respectively. Besides, the viability at 12.5 µM in experiment [4] turned out to be 58%. For the same molecule, in [12], the viability at 6.3 µM turned out to be 73%. For the same molecule, in experiment [8], the fold induction amounted to 1.14.
Regarding `Oc1cc(O)cc(/C=C/c2ccccc2)c1` [PINOSYLVIN], the Activity in [3] was 1.07; in experiment [7], 2.04. Besides, the viability at 12.5 µM in experiment [4] is 61%.
As to `COc1ccc(/C=C/c2cc(OC)c(OC)c(OC)c2)cc1`, the Activity in experiment [1] is less than 1. For the same molecule, in experiment [2], the viability at 1 µM is 86%.
As for `COc1ccc(/C=C/c2cc(O)cc(O)c2)cc1` [RESVERATROL 4'-METHYL ETHER], the Activity came to 1.14 in experiment [3] and 2.49 in experiment [7]. Also, in experiment [4], the viability at 12.5 µM was 87%.
The like results for `COc1ccc(/C=C/c2ccc(OC)c(O)c2)cc1` were, in that order, 1.33, 1.29 and 77%.
In turn, `COc1ccc(/C=C\c2ccc(OC)cc2OC)cc1` registered an Activity in experiment [1] of less than 1. In addition, the viability at 1 µM in experiment [2] is 85%.
For the molecule `Oc1ccc(/C=C/c2cc(O)cc(O)c2)cc1` [RESVERATROL], the Activity was 1.5 in [13], 1.24 in [3] and 2.74 in [7]. In addition, the viability at 12.5 µM in experiment [4] turned out to be 80%. The viability at 25 µM in [14] is 55%. In experiment [8], this molecule had a fold induction of 1.16.

For the origin of these results see ChEMBL document CHEMBL1147212, “Quinone reductase induction activity of methoxylated analogues of resveratrol” (2007).
